Reference: ChEMBL document CHEMBL4732114, “Design and structural optimization of novel 2H-benzo[h]chromene derivatives that target AcrB and reverse bacterial multidrug resistance” (Eur J Med Chem, 2021)
Calls of active or inactive are those of the source. No cut-off for these calls is given here.

Legend:
Cell membrane [1] = test: Induction of outer membrane permeabilization in wild type Escherichia coli BW25113 assessed as increase in nitrocefin hydrolysis at 256 ug/ml in presence of CCCP by spectroscopic analysis; details: dose 256 µg/ml
Method in brief: (§1)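 Intact E. coli were treated with 10 μM CCCP to block nitrocefin efflux, then given compound, nothing, or polymyxin B as permeabilizer control. Nitrocefin was added, and hydrolysis by periplasmic β-lactamase was followed as the rise in absorbance at 490 nm. Duplicate experiments were run on different days.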

Cell membrane [2] = test: Induction of inner membrane permeabilization in wild type Escherichia coli BW25113 assessed as perturbation of proton motive force at 8 ug/ml measured after 10 mins in presence of CCCP and glucose by Di0C2(3) probe based fluorescence assay; details: escherichia coli bw25113, 10 min, dose 8 µg/ml
Method in brief: (§2)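 Cell suspensions were left untreated or exposed to 8-128 µg/mL compound for 10 min. DiOC₂(3) was then added and fluorescence followed to a plateau. Cells were re-energized with 0.5% glucose, and the rise in fluorescence was read as membrane-potential build-up. CCCP was added last to dissipate the potential.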

[3] = molecular target: T1, Multidrug efflux pump subunit AcrB (Escherichia coli (strain K12)) (UniProt P31224); test: Inhibition of AcrB in Escherichia coli BW25113 assessed as reduction in glucose-induced nile red efflux at 100 to 200 uM preincubated for 15 mins followed by nile red addition and incubated for 3 hrs in shaker in presence of CCCP by fluorimetric analysis; details: dose 100-200 µM, time 3.25 hrs
T1 sequence (whole entry): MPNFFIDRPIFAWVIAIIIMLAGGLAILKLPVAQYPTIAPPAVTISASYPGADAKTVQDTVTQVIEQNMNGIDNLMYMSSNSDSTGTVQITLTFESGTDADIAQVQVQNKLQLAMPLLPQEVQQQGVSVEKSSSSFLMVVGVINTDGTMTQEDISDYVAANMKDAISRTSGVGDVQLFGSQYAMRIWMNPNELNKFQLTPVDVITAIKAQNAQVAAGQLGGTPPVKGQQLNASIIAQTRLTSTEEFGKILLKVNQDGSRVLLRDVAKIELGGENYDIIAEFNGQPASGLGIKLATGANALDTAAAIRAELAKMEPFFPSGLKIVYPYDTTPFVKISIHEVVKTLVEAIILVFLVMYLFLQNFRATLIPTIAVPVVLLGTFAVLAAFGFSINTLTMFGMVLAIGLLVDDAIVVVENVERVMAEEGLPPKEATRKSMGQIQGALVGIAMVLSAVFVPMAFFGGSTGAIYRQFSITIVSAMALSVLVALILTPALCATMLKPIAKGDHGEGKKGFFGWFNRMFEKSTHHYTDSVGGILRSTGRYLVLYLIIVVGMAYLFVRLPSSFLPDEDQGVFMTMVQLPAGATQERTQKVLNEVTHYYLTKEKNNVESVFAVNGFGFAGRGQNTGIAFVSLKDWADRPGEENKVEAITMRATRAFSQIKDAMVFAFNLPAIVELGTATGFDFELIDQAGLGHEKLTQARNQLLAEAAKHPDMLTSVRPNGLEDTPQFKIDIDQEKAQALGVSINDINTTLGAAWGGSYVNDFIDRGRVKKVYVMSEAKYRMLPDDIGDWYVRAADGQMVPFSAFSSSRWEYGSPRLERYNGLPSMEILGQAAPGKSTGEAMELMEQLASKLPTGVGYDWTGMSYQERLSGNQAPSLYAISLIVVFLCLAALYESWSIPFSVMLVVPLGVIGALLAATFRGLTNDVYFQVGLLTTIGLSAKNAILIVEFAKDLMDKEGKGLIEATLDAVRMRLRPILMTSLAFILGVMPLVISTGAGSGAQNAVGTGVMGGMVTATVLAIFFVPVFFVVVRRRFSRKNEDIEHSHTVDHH
Method in brief: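 Wild-type and AcrB-deleted cells were preloaded with Nile Red, with or without compound. Fluorescence was recorded, and efflux was triggered at 100 s with 0.2% glucose. Traces were compared with the deletion-strain level. Triplicate experiments used different cell batches.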

Cell membrane [4] = test: Induction of outer membrane permeabilization in wild type Escherichia coli BW25113 assessed as increase in nitrocefin hydrolysis at 32 ug/ml in presence of CCCP by spectroscopic analysis; details: dose 32 µg/ml; method in brief: as §1
Cell membrane [5] = test: Induction of inner membrane permeabilization in wild type Escherichia coli BW25113 assessed as perturbation of proton motive force at 64 ug/ml measured after 10 mins in presence of CCCP and glucose by Di0C2(3) probe based fluorescence assay; details: escherichia coli bw25113, 10 min, dose 64 µg/ml; method in brief: as §2
[6] = Cytotoxicity against human HepG2 cells assessed as growth inhibition at 10 uM relative to control; format: cell-based; details: read-out: GI
Method in brief: (§3)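 HepG2 cells treated at 10 μM and at 100 μM. Cell viability or inhibition rate recorded per concentration, with paclitaxel as positive control.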

[7] = Cytotoxicity against human HepG2 cells assessed as growth inhibition at 100 uM relative to control; format: cell-based; details: read-out: GI; method in brief: as §3
[8] = molecular target: T1, Multidrug efflux pump subunit AcrB (Escherichia coli (strain K12)); test: Inhibition of AcrB in multidrug-resistant Escherichia coli BW25113 assessed as potentiation of chloramphenicol-induced antibacterial activity by measuring fold change in chloramphenicol MIC at 128 ug/ml by checkerboard titration method relative to chloramphenicol MIC; details: dose 128.0 µg/ml
[9] = molecular target: T1, Multidrug efflux pump subunit AcrB (Escherichia coli (strain K12)); test: Inhibition of AcrB in multidrug-resistant Escherichia coli BW25113 assessed as potentiation of erythromycin-induced antibacterial activity by measuring fold change in erythromycin MIC at 8 ug/ml by checkerboard titration method relative to erythromycin MIC; details: dose 8.0 µg/ml
[10] = molecular target: T1, Multidrug efflux pump subunit AcrB (Escherichia coli (strain K12)); test: Inhibition of AcrB in multidrug-resistant Escherichia coli BW25113 assessed as potentiation of tetraphenylphosphonium-induced antibacterial activity by measuring fold change in tetraphenylphosphonium MIC at 128 ug/ml by checkerboard titration method relative to tetraphenylphosphonium MIC; details: dose 128.0 µg/ml
[11] = molecular target: T1, Multidrug efflux pump subunit AcrB (Escherichia coli (strain K12)); test: Inhibition of AcrB in multidrug-resistant Escherichia coli BW25113 assessed as potentiation of levofloxacin-induced antibacterial activity by measuring fold change in levofloxacin MIC at 128 ug/ml by checkerboard titration method relative to levofloxacin MIC; details: dose 128.0 µg/ml
[12] = molecular target: T1, Multidrug efflux pump subunit AcrB (Escherichia coli (strain K12)); test: Inhibition of AcrB in multidrug-resistant Escherichia coli BW25113 assessed as potentiation of tetraphenylphosphonium-induced antibacterial activity by measuring fold change in tetraphenylphosphonium MIC at 8 ug/ml by checkerboard titration method relative to tetraphenylphosphonium MIC; details: dose 8.0 µg/ml
[13] = molecular target: T1, Multidrug efflux pump subunit AcrB (Escherichia coli (strain K12)); test: Inhibition of AcrB in multidrug-resistant Escherichia coli BW25113 assessed as potentiation of levofloxacin-induced antibacterial activity by measuring fold change in levofloxacin MIC at 8 ug/ml by checkerboard titration method relative to levofloxacin MIC; details: dose 8.0 µg/ml
Cell membrane [14] = test: Induction of outer membrane permeabilization in wild type Escherichia coli BW25113 assessed as increase in nitrocefin hydrolysis at 64 ug/ml in presence of CCCP by spectroscopic analysis; details: dose 64 µg/ml; method in brief: as §1
[15] = molecular target: T1, Multidrug efflux pump subunit AcrB (Escherichia coli (strain K12)); test: Inhibition of AcrB in multidrug-resistant Escherichia coli BW25113 assessed as potentiation of chloramphenicol-induced antibacterial activity by measuring fold change in chloramphenicol MIC at 64 ug/ml by checkerboard titration method relative to chloramphenicol MIC; details: dose 64.0 µg/ml

With `Cc1ccccc1COc1cccc2c3c(c(-c4nnco4)cc12)CCC(C)(C)O3` as the molecule, how does the Activity (Cell membrane [1]) read?
Its Activity is “Not Active”.

Which Activity (Cell membrane [2]) does the source give for `CC(C)NCCOc1ccc2c(c1)OC(C)(C)CC2=O` here?
Its Activity is “Not Active”.

With `COc1cccc(COc2cccc3c4c(c(-c5nnco5)cc23)CCC(C)(C)O4)c1` as the molecule, how does the inhibition [3] read?
The inhibition was “Active”.

With `C=CC(=O)Nc1ccc(COc2cccc3c4c(c(Cn5cnnn5)cc23)CCC(C)(C)O4)cc1` as the molecule, how does the Activity (Cell membrane [4]) read?
Its Activity is “Not Active”.

Which Activity (Cell membrane [5]) does the source give for `CC1(C)CCc2c(-c3nnco3)cc3c(OCc4ccc(C#N)cc4)cccc3c2O1` here?
The Activity was “Not Active”.

Which Activity (Cell membrane [5]) does the source give for `CC1(C)CCc2c(C(=O)O)cc3c(OCc4ccccc4)cccc3c2O1` here?
The Activity was “Not Active”.

Which Activity (Cell membrane [1]) does the source give for `CC1(C)CCc2c(-c3nnco3)cc3c(OCc4ccc([N+](=O)[O-])cc4)cccc3c2O1` here?
The Activity was “Not Active”.

For `C=CC(=O)Nc1ccc(COc2cccc3c4c(c(C(=O)N5CCOCC5)cc23)CCC(C)(C)O4)cc1`, which Activity (Cell membrane [2]) is on record?
Its Activity is “Not Active”.

Which results are given for `CC1(C)CCc2c(C(=O)N3CCOCC3)cc3c(OCc4ccc(C(F)(F)F)cc4)cccc3c2O1`?
Activity (Cell membrane [2]): Not Active; Activity (Cell membrane [5]): Not Active

Which Activity (Cell membrane [2]) does the source give for `CC1(C)CCc2c(C(=O)N3CCOCC3)cc3c(OCc4ccccc4)cccc3c2O1` here?
The Activity was “Not Active”.

And the inhibition at 10 µM [6]?
Its inhibition at 10 µM is 2%.

What about the inhibition at 100 µM [7] of the same molecule?
The inhibition at 100 µM was 66%.

What about the Activity (Cell membrane [5]) of the same molecule?
The Activity was “Not Active”.

For `Cc1ccc(COc2cccc3c4c(c(-c5nnco5)cc23)CCC(C)(C)O4)cc1`, which fold change (FC) [8] is on record?
Its fold change (FC) is < 16.

And the fold change (FC) [9]?
Its fold change (FC) is 2.

And the inhibition at 10 µM [6]?
The inhibition at 10 µM was 6%.

What about the fold change (FC) [10] of the same molecule?
Its fold change (FC) is < 16.

And the fold change (FC) [11]?
Its fold change (FC) is < 16.

What about the inhibition at 100 µM [7] of the same molecule?
Its inhibition at 100 µM is 87%.

What about the fold change (FC) [12] of the same molecule?
The fold change (FC) was 2.

What about the fold change (FC) [13] of the same molecule?
The fold change (FC) was 2.

What does the source list for `CC1(C)CC(=O)c2ccc(OCC(=O)Nc3ccc(C#N)c(C(F)(F)F)c3)cc2O1`?
inhibition [3]: Active; Activity (Cell membrane [14]): Not Active; Activity (Cell membrane [5]): Not Active; fold change (FC) [15]: 2

For `CC1CN(C(=O)c2cc3c(OCc4c(Cl)cccc4Cl)cccc3c3c2CCC(C)(C)O3)CC(C)O1` (configuration not stated), which Activity (Cell membrane [2]) is on record?
Its Activity is “Not Active”.

And the fold change (FC) [13]?
Its fold change (FC) is 2.

What does the source list for `CNC(=O)c1ccc(COc2cccc3c4c(c(Cn5cnnn5)cc23)CCC(C)(C)O4)cc1`?
inhibition [3]: Active; Activity (Cell membrane [14]): Not Active

For `CC1(C)CC(=O)c2ccc(OCCNC3CCCC3)cc2O1`, which inhibition [3] is on record?
Its inhibition is “Active”.

For `CC1(C)CCc2c(Cn3cnnn3)cc3c(OCc4ccccc4)cccc3c2O1`, which Activity (Cell membrane [14]) is on record?
Its Activity is “Not Active”.
